From ChEMBL document CHEMBL4393676, “Design, Synthesis, and Preclinical Characterization of Selective Factor D Inhibitors Targeting the Alternative Complement Pathway” (J Med Chem, 2019)
pIC50: −log10 of the molar value. In brackets after ≈: the same amount, converted by molar mass.

How the values were obtained:
[1] = Clearance in C57BL/6 mouse at 1 mg/kg, iv or 10 mg/kg, po administered via gavage by HPLC-MS/MS analysis; assay type: ADME, organism-based; settings: in vivo
[2] = Solubility of the compound at pH 6.8; assay type: physicochemical; settings: buffer
[3] = Oral bioavailability in C57BL/6 mouse 10 mg/kg by HPLC-MS/MS analysis; assay type: ADME, organism-based; settings: in vivo; for bioavailability: C57BL/6, mouse
Coagulation factor XI = Coagulation factor XI (Homo sapiens, UniProt P03951); assay: Inhibition of F11a (unknown origin)
Tryptase beta-2 = Tryptase beta-2 (Homo sapiens, UniProt P20231); assay: Inhibition of tryptase-beta2 (unknown origin)
[4] = Cmax in C57BL/6 mouse at 10 mg/kg, po administered via gavage by HPLC-MS/MS analysis; assay type: ADME, organism-based; set-up: dose 10 mg/kg, route oral; settings: in vivo
[5] = AUC (0 to 7 hrs) in C57BL/6 mouse at 1 mg/kg, iv by HPLC-MS/MS analysis; assay type: ADME, organism-based; set-up: dose 1 mg/kg, time < 7 hr, route intravenous; settings: in vivo; for AUC(0-t) at 7 h: C57BL/6, mouse
[6] = Volume of distribution at steady state in C57BL/6 mouse at 1 mg/kg, iv or 10 mg/kg, po administered via gavage by HPLC-MS/MS analysis; assay type: ADME, organism-based; settings: in vivo, read-out: Vdss
[7] = Elimination half life in C57BL/6 mouse at 1 mg/kg, iv by HPLC-MS/MS analysis; assay type: ADME, organism-based; settings: in vivo, read-out: beta t1/2 (converted)
[8] = AUC (0 to 7 hrs) in C57BL/6 mouse at 10 mg/kg, po administered via gavage by HPLC-MS/MS analysis; assay type: ADME, organism-based; set-up: time < 7 hr, dose 10 mg/kg, route oral; settings: in vivo; for AUC(0-t) at 7 h: C57BL/6, mouse
Mus musculus [9] = assay: Suppression of LPS-induced alternative complementation pathway in human FD knock-in C57BL/6 mouse assessed as reduction in plasma Ba level treated via oral gavage […] prior to LPS stimulation and measured up to 24 hrs post-dose; assay type: functional, organism-based
[10] = Dose normalized AUC in Brown Norway rat plasma at 10 mg/kg, po administered via gavage by HPLC-MS/MS analysis; assay type: ADME, organism-based; settings: in vivo
Procedure, shortened: (§1)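 Three-month-old Brown Norway rats given single 10 mg/kg oral gavage, suspension in 0.5% HPMC/0.1% Tween 80. Plasma and both eyes' retina and posterior eye cup (RPE/choroid plus posterior sclera) taken from 2 rats per time at 0.25, 0.5, 1, 3, 6, 24 h; tissues homogenized in PBS with 10% acetonitrile, supernatants by HPLC-MS/MS. AUC dose normalized.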

[11] = Dose normalized AUC in Brown Norway rat posterior eye cup at 10 mg/kg, po administered via gavage by HPLC-MS/MS analysis; assay type: ADME, organism-based; settings: in vivo; procedure, shortened: as §1
[12] = Dose normalized AUC in Brown Norway rat retina at 10 mg/kg, po administered via gavage by HPLC-MS/MS analysis; assay type: ADME, organism-based; settings: in vivo; procedure, shortened: as §1
[13] = Plasma concentration in Brown Norway rat at 10 mg/kg, po administered via gavage measured at 24 hrs post dose by HPLC-MS/MS analysis; assay type: ADME, organism-based; procedure, shortened: as §1
[14] = Drug level in Brown Norway rat posterior eye cup at 10 mg/kg, po administered via gavage measured at 24 hrs post dose by HPLC-MS/MS analysis; assay type: ADME, organism-based; settings: read-out: Drug uptake; procedure, shortened: as §1
[15] = Drug level in Brown Norway rat retina at 10 mg/kg, po administered via gavage measured at 24 hrs post dose by HPLC-MS/MS analysis; assay type: ADME, organism-based; settings: in vivo, BLD = below limit of detection; procedure, shortened: as §1
[16] = Time at which posterior eye cup concentration stays above in vitro IC50 for inhibition of FD-mediated alternative complementation pathway in 50% human whole blood in Brown Norway rat at 10 mg/kg, po; assay type: organism-based; settings: in vivo; procedure, shortened: as §1
Mus musculus [17] = assay: Suppression of intravitreal injection-activated alternative complementation pathway in human FD knock-in C57BL/6 mouse model of local ocular injury assessed as reduction in ocular Ba level treated via oral gavage 2 hrs prior to intravitreal injection and measured after 4 hrs by Western blot analysis; assay type: functional, organism-based
Procedure, shortened: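 Human FD knock-in mice dosed by oral gavage (3 or 10 mg/kg) at time 0; 2 h later anesthetized and injected intravitreally with 1 µL sterile PBS. Eyes taken 4 h after injection; lysates analysed for Ba by Western blot, relative to vehicle, mean ± SEM.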

[18] = Clearance in Beagle dog at 1 mg/kg, iv or 10 mg/kg, po administered via gavage by HPLC-MS/MS analysis; assay type: ADME, organism-based, Canis lupus familiaris; settings: in vivo
Procedure, shortened: (§2)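 Beagle dogs, n=3 per route: IV 1 mg/kg in 2% 1N HCl, 20% PEG 300, 50% of 20% solutol in PBS; PO gavage 10 mg/kg as solution in 20% PEG 300, 10% solutol HS15, 70% citrate buffer pH 3. Blood at 5 min (IV), 15 min, 0.5, 1, 2, 4, 7, 24 h; HPLC-MS/MS (ESI positive); non-compartmental analysis; mean ± SD.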

[19] = Volume of distribution at steady state in Beagle dog at 1 mg/kg, iv or 10 mg/kg, po administered via gavage by HPLC-MS/MS analysis; assay type: ADME, organism-based, Canis lupus familiaris; settings: in vivo, read-out: Vdss; procedure, shortened: as §2
[20] = Half life in Beagle dog at 1 mg/kg, iv or 10 mg/kg, po administered via gavage by HPLC-MS/MS analysis; assay type: ADME, organism-based, Canis lupus familiaris; settings: in vivo; procedure, shortened: as §2
[21] = AUClast in Beagle dog at 10 mg/kg, po administered via gavage by HPLC-MS/MS analysis; assay type: ADME, organism-based, Canis lupus familiaris; set-up: dose 10 mg/kg, time 0 - last, route oral; settings: in vivo; procedure, shortened: as §2
[22] = Cmax in Beagle dog at 10 mg/kg, po administered via gavage by HPLC-MS/MS analysis; assay type: ADME, organism-based, Canis lupus familiaris; set-up: dose 10 mg/kg, route oral; settings: in vivo; procedure, shortened: as §2
[23] = Tmax in Beagle dog at 10 mg/kg, po administered via gavage by HPLC-MS/MS analysis; assay type: ADME, organism-based, Canis lupus familiaris; settings: in vivo; procedure, shortened: as §2
[24] = Oral bioavailability in Beagle dog at 10 mg/kg administered via gavage by HPLC-MS/MS analysis; assay type: ADME, organism-based, Canis lupus familiaris; settings: in vivo; procedure, shortened: as §2

clearance [1]	bioavailability [3]	Cmax [4]	Vd [6]	half-life [7]	AUC(0-t) at 7 h [5]	AUC(0-t) at 7 h [8]	Compound	other results
22 mL/min/kg	10%						NCc1cccc(-c2cccc(C(=O)Nc3ccccc3CC(=O)O)c2)c1	solubility [2]: 220 µM (≈ 79.3 µg/mL); pIC50 (Coagulation factor XI): 5.55; pIC50 (Tryptase beta-2): 5.64
0.7 mL/min/kg		26 µM	0.1 L/kg	150 min			N[C@H](CO)c1cccc(-c2cc(Br)cc(COc3ccccc3CC(=O)O)c2)c1	F ([3]; mouse): 25%; AUC ([5]; mouse, 7 h): 48.7 µM·h; AUC ([8]; mouse, 7 h): 11.6 µM·h
2.6 mL/min/kg	83%	31 µM	0.3 L/kg	96 min	16.1 µM·h	125 µM·h	N[C@H](CO)c1cccc(-c2cccc(COc3ccccc3CC(=O)O)c2)c1	Activity (Mus musculus [9]): Dose-dependent effect; AUC/dose [10]: 2300 nM·h; AUC/dose [11]: 1160 nM·h; AUC/dose [12]: 8 nM·h; concentration at 24 h [13]: 34 nM; concentration at 24 h [14]: 290 nM; Drug uptake [15]: Bld; Time [16]: > 24 h; Activity (Mus musculus [17]): Dose-dependent effect; clearance [18]: 3.8 mL/min/kg; Vd [19]: 0.8 L/kg; half-life [20]: 228 min; AUC(0-t) [21]: 85 µM·h; Cmax [22]: 16.5 µM; Tmax [23]: 48 min; bioavailability [24]: 70%
8.7 mL/min/kg	39%	10.7 µM	0.3 L/kg	78 min	4.97 µM·h	19.5 µM·h	N[C@H](CCO)c1cccc(-c2cccc(COc3ccccc3CC(=O)O)c2)c1	
14 mL/min/kg	100%						NCc1cccc(-c2cccc(COc3ccccc3CC(=O)O)c2)c1	
